From ChEMBL document CHEMBL1156307 (J Med Chem, 2010)

Biological target: Histone deacetylase 1 (Homo sapiens, UniProt Q13547)
Assay: Inhibition of FLAG-tagged HDAC1 expressed in HEK293 cells by fluorescent assay
Format: cell-based
Conditions: not given

Histone deacetylase 1, sequence (Q13547 whole entry): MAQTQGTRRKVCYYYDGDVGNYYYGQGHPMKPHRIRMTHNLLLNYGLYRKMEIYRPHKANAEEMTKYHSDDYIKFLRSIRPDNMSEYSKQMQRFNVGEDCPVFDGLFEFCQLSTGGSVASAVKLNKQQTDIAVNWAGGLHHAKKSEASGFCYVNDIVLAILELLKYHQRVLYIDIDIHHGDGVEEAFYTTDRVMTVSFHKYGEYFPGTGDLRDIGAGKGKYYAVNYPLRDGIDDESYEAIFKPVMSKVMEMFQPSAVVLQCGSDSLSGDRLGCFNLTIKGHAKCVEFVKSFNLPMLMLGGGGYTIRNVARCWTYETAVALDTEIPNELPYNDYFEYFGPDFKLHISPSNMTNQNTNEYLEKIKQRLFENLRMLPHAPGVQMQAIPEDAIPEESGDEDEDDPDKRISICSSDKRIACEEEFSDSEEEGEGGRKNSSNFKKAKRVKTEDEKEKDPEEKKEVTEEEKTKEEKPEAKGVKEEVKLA

IC50	Compound
76 nM	Cc1[nH]c2ccccc2c1CCN1CCc2ccc(/C=C/C(=O)NO)cc2CC1
5 nM	Cc1[nH]c2ccccc2c1C1CCCN(Cc2ccc(/C=C/C(=O)NO)cc2)C1 (configuration not stated)
2.8 nM	Cc1[nH]c2ccccc2c1C1CCN(Cc2ccc(/C=C/C(=O)NO)cc2)C1 (configuration not stated)
24 nM	Cc1[nH]c2ccccc2c1CC1CCCCN1Cc1ccc(/C=C/C(=O)NO)cc1 (configuration not stated)
136 nM	O=C(/C=C/c1ccc(CN2CCCC(c3c[nH]c4ccccc34)C2)c(F)c1)NO (configuration not stated)
16 nM	O=C(/C=C/c1ccc(CN2CCCC(c3c(-c4ccccc4)[nH]c4ccccc34)C2)c(F)c1)NO (configuration not stated)
11 nM	O=C(/C=C/c1ccc(CN2CCCC(c3c[nH]c4ccccc34)C2)cc1)NO (configuration not stated)
11 nM	O=C(/C=C/c1ccc(CN2CCCC(c3c(-c4ccccc4)[nH]c4ccccc34)C2)cc1)NO (configuration not stated)

Compound	IC50
Cc1[nH]c2ccccc2c1CCN1Cc2ccc(/C=C/C(=O)NO)cc2C1	27 nM
Cc1[nH]c2ccccc2c1CCN1CCc2cc(/C=C/C(=O)NO)ccc2C1	41 nM
Cc1[nH]c2ccccc2c1CCN1CCc2ccc(/C=C/C(=O)NO)cc2C1	13 nM

System: HCT-116
Assay: Antiproliferative activity against human HCT116 cells by MTS assay
Format: functional, cell-based
Conditions: not given
Procedure, shortened: (§1)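 Monolayer proliferation assay. Cells were seeded at 5000-10000 per well and exposed to eight serial compound dilutions for 72 h. Viability was read by CellTiter-Glo or MTS per the kit protocol, and IC50 was taken from growth curves. Each determination averaged triplicate concentration-inhibition curves. Values are the mean ± standard deviation of two separate determinations.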

IC50	Compound
545 nM	Cc1[nH]c2ccccc2c1CCN1CCc2ccc(/C=C/C(=O)NO)cc2CC1
5.6 nM	Cc1[nH]c2ccccc2c1C1CCCN(Cc2ccc(/C=C/C(=O)NO)cc2)C1 (configuration not stated)
3.2 nM	Cc1[nH]c2ccccc2c1C1CCN(Cc2ccc(/C=C/C(=O)NO)cc2)C1 (configuration not stated)
27 nM	Cc1[nH]c2ccccc2c1CC1CCCCN1Cc1ccc(/C=C/C(=O)NO)cc1 (configuration not stated)
332 nM	O=C(/C=C/c1ccc(CN2CCCC(c3c[nH]c4ccccc34)C2)c(F)c1)NO (configuration not stated)
11 nM	O=C(/C=C/c1ccc(CN2CCCC(c3c(-c4ccccc4)[nH]c4ccccc34)C2)c(F)c1)NO (configuration not stated)
3.8 nM	CC(C)(C)c1[nH]c2ccccc2c1C1CCCN(Cc2ccc(/C=C/C(=O)NO)cc2F)C1 (configuration not stated)
5.2 nM	CC(C)(C)c1[nH]c2ccccc2c1C1CCCN(Cc2ccc(/C=C/C(=O)NO)cc2Cl)C1 (configuration not stated)
25 nM	O=C(/C=C/c1ccc(CN2CCCC(c3c[nH]c4ccccc34)C2)cc1)NO (configuration not stated)
6.9 nM	O=C(/C=C/c1ccc(CN2CCCC(c3c(-c4ccccc4)[nH]c4ccccc34)C2)cc1)NO (configuration not stated)
0.9 nM	CC(C)(C)c1[nH]c2ccccc2c1C1CCCN(Cc2ccc(/C=C/C(=O)NO)cc2)C1 (configuration not stated)
13 nM	O=C(/C=C/c1ccc(CN(CCO)CCc2c[nH]c3ccccc23)cc1)NO [DACINOSTAT]

Compound	IC50
Cc1[nH]c2ccccc2c1CCN1Cc2ccc(/C=C/C(=O)NO)cc2C1	41 nM
Cc1[nH]c2ccccc2c1CCN1CCCC1c1ccc(/C=C/C(=O)NO)cc1 (configuration not stated)	1 nM
Cc1[nH]c2ccccc2c1CCN1CCc2cc(/C=C/C(=O)NO)ccc2C1	119 nM
CC(C)(C)c1[nH]c2ccccc2c1[C@H]1CCCN(Cc2ccc(/C=C/C(=O)NO)cc2F)C1	0.8 nM
CC(C)(C)c1[nH]c2ccccc2c1[C@@H]1CCCN(Cc2ccc(/C=C/C(=O)NO)cc2F)C1	143 nM
Cc1[nH]c2ccccc2c1CCN1CCc2ccc(/C=C/C(=O)NO)cc2C1	42 nM

System: not listed separately
Assay: Antiproliferative activity against human H1299 cells by MTS assay
Format: functional, cell-based
Conditions: NCI-H1299
Procedure, shortened: as §1

Compound	IC50
Cc1[nH]c2ccccc2c1CCN1Cc2ccc(/C=C/C(=O)NO)cc2C1	232 nM
Cc1[nH]c2ccccc2c1CCN1CCc2ccc(/C=C/C(=O)NO)cc2CC1	> 1000 nM
Cc1[nH]c2ccccc2c1C1CCCN(Cc2ccc(/C=C/C(=O)NO)cc2)C1 (configuration not stated)	31 nM
Cc1[nH]c2ccccc2c1C1CCN(Cc2ccc(/C=C/C(=O)NO)cc2)C1 (configuration not stated)	14 nM
Cc1[nH]c2ccccc2c1CC1CCCCN1Cc1ccc(/C=C/C(=O)NO)cc1 (configuration not stated)	153 nM
Cc1[nH]c2ccccc2c1CCN1CCCC1c1ccc(/C=C/C(=O)NO)cc1 (configuration not stated)	4.3 nM
Cc1[nH]c2ccccc2c1CCN1CCc2cc(/C=C/C(=O)NO)ccc2C1	725 nM
CC(C)(C)c1[nH]c2ccccc2c1[C@H]1CCCN(Cc2ccc(/C=C/C(=O)NO)cc2F)C1	5.4 nM
O=C(/C=C/c1ccc(CN2CCCC(c3c[nH]c4ccccc34)C2)c(F)c1)NO (configuration not stated)	3520 nM
O=C(/C=C/c1ccc(CN2CCCC(c3c(-c4ccccc4)[nH]c4ccccc34)C2)c(F)c1)NO (configuration not stated)	106 nM
CC(C)(C)c1[nH]c2ccccc2c1C1CCCN(Cc2ccc(/C=C/C(=O)NO)cc2F)C1 (configuration not stated)	20 nM
CC(C)(C)c1[nH]c2ccccc2c1[C@@H]1CCCN(Cc2ccc(/C=C/C(=O)NO)cc2F)C1	443 nM
CC(C)(C)c1[nH]c2ccccc2c1C1CCCN(Cc2ccc(/C=C/C(=O)NO)cc2Cl)C1 (configuration not stated)	60 nM
Cc1[nH]c2ccccc2c1CCN1CCc2ccc(/C=C/C(=O)NO)cc2C1	165 nM
O=C(/C=C/c1ccc(CN2CCCC(c3c[nH]c4ccccc34)C2)cc1)NO (configuration not stated)	141 nM
O=C(/C=C/c1ccc(CN2CCCC(c3c(-c4ccccc4)[nH]c4ccccc34)C2)cc1)NO (configuration not stated)	31 nM
CC(C)(C)c1[nH]c2ccccc2c1C1CCCN(Cc2ccc(/C=C/C(=O)NO)cc2)C1 (configuration not stated)	6.3 nM
O=C(/C=C/c1ccc(CN(CCO)CCc2c[nH]c3ccccc23)cc1)NO [DACINOSTAT]	161 nM

Biological target: Voltage-gated inwardly rectifying potassium channel KCNH2 (Homo sapiens, UniProt Q12809)
Assay: Inhibition of human ERG expressed in CHO cells by automated patch clamp electrophysiology assay
Conditions: not given

Voltage-gated inwardly rectifying potassium channel KCNH2, sequence (Q12809 whole entry): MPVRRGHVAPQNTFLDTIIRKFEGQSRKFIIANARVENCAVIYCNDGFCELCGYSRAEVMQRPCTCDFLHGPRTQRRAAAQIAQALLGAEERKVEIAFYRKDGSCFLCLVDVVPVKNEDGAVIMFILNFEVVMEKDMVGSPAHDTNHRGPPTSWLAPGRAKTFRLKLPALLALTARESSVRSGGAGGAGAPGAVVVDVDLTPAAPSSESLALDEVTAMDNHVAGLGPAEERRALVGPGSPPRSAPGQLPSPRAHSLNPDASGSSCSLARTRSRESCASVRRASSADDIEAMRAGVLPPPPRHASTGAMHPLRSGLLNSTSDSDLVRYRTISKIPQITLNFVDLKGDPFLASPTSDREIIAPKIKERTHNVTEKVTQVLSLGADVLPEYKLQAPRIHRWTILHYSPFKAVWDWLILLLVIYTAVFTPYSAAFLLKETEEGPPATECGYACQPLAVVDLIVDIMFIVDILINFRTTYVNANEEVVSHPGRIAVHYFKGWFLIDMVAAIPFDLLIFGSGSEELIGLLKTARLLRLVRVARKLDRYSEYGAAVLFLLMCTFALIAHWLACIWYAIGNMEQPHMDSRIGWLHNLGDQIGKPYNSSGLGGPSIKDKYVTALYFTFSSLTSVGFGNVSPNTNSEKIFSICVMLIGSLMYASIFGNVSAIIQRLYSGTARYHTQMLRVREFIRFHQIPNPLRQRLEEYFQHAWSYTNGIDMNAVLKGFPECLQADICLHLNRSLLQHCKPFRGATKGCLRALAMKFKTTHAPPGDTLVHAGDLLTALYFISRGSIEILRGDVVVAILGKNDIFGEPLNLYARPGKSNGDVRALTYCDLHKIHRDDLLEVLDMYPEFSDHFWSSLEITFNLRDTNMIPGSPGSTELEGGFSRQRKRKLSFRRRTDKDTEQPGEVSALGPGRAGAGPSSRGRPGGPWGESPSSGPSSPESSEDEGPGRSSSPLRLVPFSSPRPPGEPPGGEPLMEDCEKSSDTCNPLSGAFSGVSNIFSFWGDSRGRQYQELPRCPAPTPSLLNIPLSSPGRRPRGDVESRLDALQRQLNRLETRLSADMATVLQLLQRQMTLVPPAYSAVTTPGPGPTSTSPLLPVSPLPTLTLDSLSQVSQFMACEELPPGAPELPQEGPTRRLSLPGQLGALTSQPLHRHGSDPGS

Compound	IC50
Cc1[nH]c2ccccc2c1CCN1Cc2ccc(/C=C/C(=O)NO)cc2C1	4.8 µM
Cc1[nH]c2ccccc2c1CCN1CCc2ccc(/C=C/C(=O)NO)cc2CC1	3.2 µM
Cc1[nH]c2ccccc2c1C1CCCN(Cc2ccc(/C=C/C(=O)NO)cc2)C1 (configuration not stated)	27.6 µM
Cc1[nH]c2ccccc2c1C1CCN(Cc2ccc(/C=C/C(=O)NO)cc2)C1 (configuration not stated)	13.4 µM
Cc1[nH]c2ccccc2c1CCN1CCCC1c1ccc(/C=C/C(=O)NO)cc1 (configuration not stated)	19.4 µM
CC(C)(C)c1[nH]c2ccccc2c1C1CCCN(Cc2ccc(/C=C/C(=O)NO)cc2Cl)C1 (configuration not stated)	9.9 µM
Cc1[nH]c2ccccc2c1CCN1CCc2ccc(/C=C/C(=O)NO)cc2C1	2.7 µM
CC(C)(C)c1[nH]c2ccccc2c1C1CCCN(Cc2ccc(/C=C/C(=O)NO)cc2)C1 (configuration not stated)	13.5 µM

Biological target: Histone deacetylase 2 (Homo sapiens, UniProt Q92769)
Assay: Inhibition of HDAC2 expressed in baculovirus system by fluorescent assay
Conditions: not given

Histone deacetylase 2, sequence (Q92769 whole entry): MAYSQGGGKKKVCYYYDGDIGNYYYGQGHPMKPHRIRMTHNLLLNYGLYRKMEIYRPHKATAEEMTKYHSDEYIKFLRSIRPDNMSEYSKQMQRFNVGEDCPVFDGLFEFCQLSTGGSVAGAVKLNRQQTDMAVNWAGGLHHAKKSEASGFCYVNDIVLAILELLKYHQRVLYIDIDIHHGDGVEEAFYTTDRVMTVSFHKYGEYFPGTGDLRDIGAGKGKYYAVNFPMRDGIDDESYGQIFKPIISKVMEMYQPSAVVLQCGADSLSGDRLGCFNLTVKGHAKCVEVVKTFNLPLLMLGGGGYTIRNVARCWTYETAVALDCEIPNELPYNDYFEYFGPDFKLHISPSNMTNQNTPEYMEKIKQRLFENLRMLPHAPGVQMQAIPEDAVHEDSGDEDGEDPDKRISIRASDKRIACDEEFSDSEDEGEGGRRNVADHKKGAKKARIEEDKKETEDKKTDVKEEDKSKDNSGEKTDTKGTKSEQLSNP

Compound	IC50
CC(C)(C)c1[nH]c2ccccc2c1[C@H]1CCCN(Cc2ccc(/C=C/C(=O)NO)cc2F)C1	31 nM
CC(C)(C)c1[nH]c2ccccc2c1[C@@H]1CCCN(Cc2ccc(/C=C/C(=O)NO)cc2F)C1	48 nM

Biological target: Histone deacetylase 3 (Homo sapiens, UniProt O15379)
Assay: Inhibition of FLAG-tagged HDAC3 expressed in HEK293 cells by fluorescent assay
Format: cell-based
Conditions: not given
Procedure, shortened: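 HDAC3 immunopurified from 293 cells stably expressing FLAG-tagged enzyme. Substrate bis-Boc-(Ac)Lys-rhodamine 110; its deacetylation releases a fluorophore, read on a fluorometric plate reader.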

Histone deacetylase 3, sequence (O15379 whole entry): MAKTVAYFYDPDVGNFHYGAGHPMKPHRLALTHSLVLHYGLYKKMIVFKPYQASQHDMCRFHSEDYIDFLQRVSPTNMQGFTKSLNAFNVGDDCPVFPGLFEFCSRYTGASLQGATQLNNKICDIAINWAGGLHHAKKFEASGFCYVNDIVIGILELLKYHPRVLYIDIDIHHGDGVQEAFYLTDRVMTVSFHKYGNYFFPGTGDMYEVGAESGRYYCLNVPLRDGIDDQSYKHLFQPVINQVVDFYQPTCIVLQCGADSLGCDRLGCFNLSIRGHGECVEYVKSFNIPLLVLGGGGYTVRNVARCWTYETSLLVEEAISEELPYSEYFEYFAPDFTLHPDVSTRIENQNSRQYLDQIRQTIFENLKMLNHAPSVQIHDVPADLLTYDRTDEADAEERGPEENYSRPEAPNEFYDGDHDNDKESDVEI

Compound	IC50
CC(C)(C)c1[nH]c2ccccc2c1[C@H]1CCCN(Cc2ccc(/C=C/C(=O)NO)cc2F)C1	9 nM
CC(C)(C)c1[nH]c2ccccc2c1[C@@H]1CCCN(Cc2ccc(/C=C/C(=O)NO)cc2F)C1	21 nM

Biological target: Histone deacetylase 4 (Homo sapiens, UniProt P56524)
Assay: Inhibition of HDAC4 expressed in baculovirus system by fluorescent assay
Conditions: not given
Procedure, shortened: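 HDAC4 purified from a baculovirus expression system. Substrate bis-Boc-(Ac)Lys-rhodamine 110; its deacetylation generates a fluorophore, read on a fluorometric plate reader.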

Histone deacetylase 4, sequence (P56524 whole entry): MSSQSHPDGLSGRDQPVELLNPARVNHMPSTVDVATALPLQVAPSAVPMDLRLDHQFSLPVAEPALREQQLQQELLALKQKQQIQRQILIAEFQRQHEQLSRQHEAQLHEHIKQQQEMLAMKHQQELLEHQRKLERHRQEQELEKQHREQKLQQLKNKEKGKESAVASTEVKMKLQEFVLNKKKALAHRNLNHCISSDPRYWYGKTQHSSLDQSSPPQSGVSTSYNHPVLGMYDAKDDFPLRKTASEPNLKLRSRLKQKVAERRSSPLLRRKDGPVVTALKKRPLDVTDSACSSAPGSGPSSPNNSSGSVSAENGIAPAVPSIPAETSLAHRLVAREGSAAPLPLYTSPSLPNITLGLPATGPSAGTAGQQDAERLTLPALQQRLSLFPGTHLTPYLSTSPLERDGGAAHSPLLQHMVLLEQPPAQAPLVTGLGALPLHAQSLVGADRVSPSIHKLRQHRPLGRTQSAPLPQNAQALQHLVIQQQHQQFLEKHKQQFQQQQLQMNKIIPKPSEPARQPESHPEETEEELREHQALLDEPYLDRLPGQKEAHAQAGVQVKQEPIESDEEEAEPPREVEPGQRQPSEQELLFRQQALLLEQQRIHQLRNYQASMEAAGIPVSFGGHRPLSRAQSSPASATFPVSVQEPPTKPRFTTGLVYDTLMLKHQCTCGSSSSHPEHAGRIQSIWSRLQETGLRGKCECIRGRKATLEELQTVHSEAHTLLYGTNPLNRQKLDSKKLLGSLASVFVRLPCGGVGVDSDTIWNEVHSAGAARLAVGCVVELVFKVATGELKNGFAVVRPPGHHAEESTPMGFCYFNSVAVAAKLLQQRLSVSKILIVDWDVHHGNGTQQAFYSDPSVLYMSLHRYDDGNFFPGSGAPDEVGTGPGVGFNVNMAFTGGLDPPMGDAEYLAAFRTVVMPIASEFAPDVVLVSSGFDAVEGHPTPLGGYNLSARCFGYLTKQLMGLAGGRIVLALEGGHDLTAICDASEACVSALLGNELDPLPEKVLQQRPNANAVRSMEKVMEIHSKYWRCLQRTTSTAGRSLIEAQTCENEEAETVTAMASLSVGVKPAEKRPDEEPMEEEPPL

Compound	IC50
CC(C)(C)c1[nH]c2ccccc2c1[C@H]1CCCN(Cc2ccc(/C=C/C(=O)NO)cc2F)C1	28 nM
CC(C)(C)c1[nH]c2ccccc2c1[C@@H]1CCCN(Cc2ccc(/C=C/C(=O)NO)cc2F)C1	38 nM

Biological target: T1, Protein deacetylase HDAC6 (Homo sapiens, UniProt Q9UBN7)
T1 sequence (Q9UBN7 whole entry): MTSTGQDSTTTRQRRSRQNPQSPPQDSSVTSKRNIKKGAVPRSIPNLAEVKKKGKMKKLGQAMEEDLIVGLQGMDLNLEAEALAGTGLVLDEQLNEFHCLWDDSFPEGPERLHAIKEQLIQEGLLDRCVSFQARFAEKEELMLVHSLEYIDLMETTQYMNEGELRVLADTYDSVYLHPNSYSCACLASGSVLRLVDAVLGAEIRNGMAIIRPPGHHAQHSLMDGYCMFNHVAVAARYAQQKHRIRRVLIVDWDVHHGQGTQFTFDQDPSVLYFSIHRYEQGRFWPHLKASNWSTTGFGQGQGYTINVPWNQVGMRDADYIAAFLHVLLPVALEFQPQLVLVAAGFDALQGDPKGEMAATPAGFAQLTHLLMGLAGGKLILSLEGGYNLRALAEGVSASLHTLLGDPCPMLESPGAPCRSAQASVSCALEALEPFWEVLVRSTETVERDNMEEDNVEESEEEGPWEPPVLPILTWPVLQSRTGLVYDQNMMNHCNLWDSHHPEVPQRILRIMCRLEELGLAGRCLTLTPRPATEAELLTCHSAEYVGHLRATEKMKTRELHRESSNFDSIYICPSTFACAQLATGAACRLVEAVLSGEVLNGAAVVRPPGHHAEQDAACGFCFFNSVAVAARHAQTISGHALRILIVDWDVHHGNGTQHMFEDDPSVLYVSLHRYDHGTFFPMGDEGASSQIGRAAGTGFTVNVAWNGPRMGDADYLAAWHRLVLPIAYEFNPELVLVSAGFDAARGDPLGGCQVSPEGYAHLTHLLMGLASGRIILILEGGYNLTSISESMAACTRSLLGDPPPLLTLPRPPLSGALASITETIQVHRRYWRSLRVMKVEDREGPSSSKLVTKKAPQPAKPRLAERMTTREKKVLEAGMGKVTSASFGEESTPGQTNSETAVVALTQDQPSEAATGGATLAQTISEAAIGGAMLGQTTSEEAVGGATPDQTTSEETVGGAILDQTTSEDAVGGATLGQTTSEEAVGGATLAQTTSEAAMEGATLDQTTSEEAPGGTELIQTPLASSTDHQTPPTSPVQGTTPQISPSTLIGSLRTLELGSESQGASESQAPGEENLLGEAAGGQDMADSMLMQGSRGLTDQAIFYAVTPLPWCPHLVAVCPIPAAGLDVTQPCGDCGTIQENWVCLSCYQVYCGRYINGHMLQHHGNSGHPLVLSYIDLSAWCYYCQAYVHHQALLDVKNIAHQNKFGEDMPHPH
Assay: Inhibition of FLAG-tagged HDAC6 expressed in HEK293 cells by fluorescent assay
Format: cell-based
Conditions: not given
Procedure, shortened: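 HDAC6 immunopurified from 293 cells stably expressing the FLAG-tagged isoform. Deacetylation of the bis-Boc-(Ac)Lys-rhodamine 110 substrate releases a fluorophore, read on a fluorometric plate reader.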

Compound	IC50
CC(C)(C)c1[nH]c2ccccc2c1[C@H]1CCCN(Cc2ccc(/C=C/C(=O)NO)cc2F)C1	118 nM
CC(C)(C)c1[nH]c2ccccc2c1[C@@H]1CCCN(Cc2ccc(/C=C/C(=O)NO)cc2F)C1	110 nM

Biological target: T2, Histone deacetylase 8 (Homo sapiens, UniProt Q9BY41)
T2 sequence (Q9BY41 whole entry): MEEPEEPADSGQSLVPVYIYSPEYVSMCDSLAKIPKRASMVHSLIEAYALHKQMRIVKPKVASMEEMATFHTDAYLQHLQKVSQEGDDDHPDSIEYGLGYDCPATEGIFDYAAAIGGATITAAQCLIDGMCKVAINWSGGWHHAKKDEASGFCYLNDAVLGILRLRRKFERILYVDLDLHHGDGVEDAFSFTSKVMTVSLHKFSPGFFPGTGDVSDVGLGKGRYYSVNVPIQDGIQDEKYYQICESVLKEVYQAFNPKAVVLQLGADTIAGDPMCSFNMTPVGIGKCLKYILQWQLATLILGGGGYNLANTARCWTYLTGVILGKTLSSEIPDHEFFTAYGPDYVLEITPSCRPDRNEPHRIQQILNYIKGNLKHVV
Assay: Inhibition of HDAC8 expressed in baculovirus system by fluorescent assay
Conditions: not given

Compound	IC50
CC(C)(C)c1[nH]c2ccccc2c1[C@H]1CCCN(Cc2ccc(/C=C/C(=O)NO)cc2F)C1	217 nM
CC(C)(C)c1[nH]c2ccccc2c1[C@@H]1CCCN(Cc2ccc(/C=C/C(=O)NO)cc2F)C1	364 nM

System: not listed separately
Assay: Association constant, pKa at pH 2 to 12
Format: physicochemical
Conditions: not given

pKa	Compound
7.8	Cc1[nH]c2ccccc2c1C1CCCN(Cc2ccc(/C=C/C(=O)NO)cc2)C1 (configuration not stated)
7.4	O=C(/C=C/c1ccc(CN2CCCC(c3c(-c4ccccc4)[nH]c4ccccc34)C2)c(F)c1)NO (configuration not stated)
7.3	CC(C)(C)c1[nH]c2ccccc2c1C1CCCN(Cc2ccc(/C=C/C(=O)NO)cc2F)C1 (configuration not stated)
7.4	CC(C)(C)c1[nH]c2ccccc2c1C1CCCN(Cc2ccc(/C=C/C(=O)NO)cc2Cl)C1 (configuration not stated)
7.3	O=C(/C=C/c1ccc(CN2CCCC(c3c[nH]c4ccccc34)C2)cc1)NO (configuration not stated)
7.7	O=C(/C=C/c1ccc(CN2CCCC(c3c(-c4ccccc4)[nH]c4ccccc34)C2)cc1)NO (configuration not stated)
7.8	CC(C)(C)c1[nH]c2ccccc2c1C1CCCN(Cc2ccc(/C=C/C(=O)NO)cc2)C1 (configuration not stated)
